# According to ChEMBL document CHEMBL1138189 (J Med Chem, 2006):
# Values joined by “and” are separate entries in the source; they are usually repeats but may differ in a detail not shown here. Identical values can stand only once.
# Tests used:
# [1] = biological target: Adenosine receptor A2a (Homo sapiens, UniProt P29274); experiment: Displacement of [3H]ZM-241385 from human adenosine A2A receptor expressed in HEK293 cells; format: cell-based
# Procedure, shortened: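 Human A2A receptor membranes in 50 mM Tris HCl, 10 mM MgCl2, pH 7.4, competed against [3H]-ZM241385 at 6-8 test concentrations for 60 min at 25 °C. NECA defined nonspecific binding. Bound label was collected on glass-fiber filters by filtration and counted. Means ± SEM.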
# [2] = biological target: Adenosine receptors; A2a & A3 (Homo sapiens) (UniProt P0DMS8+P29274); experiment: Selectivity for human adenosine A3 over human adenosine A2A receptor; format: protein assay
# [3] = biological target: Adenosine receptors; A1 & A3 (Homo sapiens) (UniProt P30542+P0DMS8); experiment: Selectivity for human adenosine A3 over human adenosine A1 receptor; format: protein assay
# [4] = biological target: T1, Adenosine receptor A3 (Homo sapiens, UniProt P0DMS8); experiment: Displacement of [3H]MRE3008-F20 from human adenosine A3 receptor expressed in HEK293 cells; format: cell-based
# T1 sequence (P0DMS8 whole entry): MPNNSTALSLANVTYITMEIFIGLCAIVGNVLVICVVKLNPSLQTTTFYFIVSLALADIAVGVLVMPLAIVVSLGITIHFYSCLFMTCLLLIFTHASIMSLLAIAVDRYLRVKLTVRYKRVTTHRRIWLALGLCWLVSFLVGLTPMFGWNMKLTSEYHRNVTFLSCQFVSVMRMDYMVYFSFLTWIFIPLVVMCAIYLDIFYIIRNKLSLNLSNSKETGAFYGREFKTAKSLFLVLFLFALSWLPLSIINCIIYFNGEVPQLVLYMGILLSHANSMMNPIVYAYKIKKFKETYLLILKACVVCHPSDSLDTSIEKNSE
# Procedure, shortened: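 Assays ran in duplicate with 1 nM [3H]MRE3008-F20 on human A3 receptor membranes in 50 mM Tris HCl, 10 mM MgCl2, pH 7.4, at 6-8 ligand concentrations, for 120 min at 4 °C. Bound label was separated by GF/B filtration and counted. Means ± SEM.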
# [5] = biological target: T2, Adenosine receptor A1 (Homo sapiens, UniProt P30542); experiment: Displacement of [3H]DPCPX from human adenosine A1 receptor expressed in CHO cells; format: cell-based
# T2 sequence (P30542 whole entry): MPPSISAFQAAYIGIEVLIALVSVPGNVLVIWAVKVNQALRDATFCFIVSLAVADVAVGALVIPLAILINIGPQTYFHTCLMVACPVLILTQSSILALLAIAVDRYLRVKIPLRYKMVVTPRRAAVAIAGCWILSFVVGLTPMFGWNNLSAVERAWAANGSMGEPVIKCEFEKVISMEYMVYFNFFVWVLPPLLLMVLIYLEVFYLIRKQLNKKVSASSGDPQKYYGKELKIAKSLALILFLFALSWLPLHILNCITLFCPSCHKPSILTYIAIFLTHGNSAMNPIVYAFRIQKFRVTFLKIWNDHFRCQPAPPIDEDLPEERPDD
# Procedure, shortened: (§1)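 CHO membranes bearing recombinant human A1 receptor, in 50 mM Tris HCl pH 7.4, incubated 120 min at 25 °C with 1 nM [3H]DPCPX and 6-8 test concentrations. CHA defined nonspecific binding. Bound and free label were separated on GF/B glass-fiber filters and counted. […] Means ± SEM.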
# [6] = biological target: T3, Adenosine receptor A2b (Homo sapiens, UniProt P29275); experiment: Inhibition of NECA-stimulated cAMP accumulation in CHO cells expressing human adenosine A2B receptor; format: functional, cell-based
# T3 sequence (P29275 whole entry): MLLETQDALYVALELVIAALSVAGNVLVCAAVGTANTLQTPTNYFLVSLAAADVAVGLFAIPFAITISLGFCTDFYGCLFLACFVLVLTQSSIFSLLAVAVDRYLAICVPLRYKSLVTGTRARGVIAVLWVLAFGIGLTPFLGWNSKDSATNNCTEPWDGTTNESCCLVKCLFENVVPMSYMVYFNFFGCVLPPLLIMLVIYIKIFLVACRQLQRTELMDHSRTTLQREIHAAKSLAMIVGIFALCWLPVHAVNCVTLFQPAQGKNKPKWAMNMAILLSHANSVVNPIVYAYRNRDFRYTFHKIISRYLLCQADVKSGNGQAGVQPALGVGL
# Procedure, shortened: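 Trypsinized A2B-transfected CHO cells (1 × 10⁶ per assay) were preincubated 10 min at 37 °C in pH 7.4 salt buffer with 2 IU/mL adenosine deaminase and Ro 20-1724, then stimulated with 100 nM NECA plus antagonist. Stopped with cold 6% TCA, ether-extracted, and cAMP measured by [3H]cAMP competition with adrenal binding protein. IC50 derived.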
# [7] = biological target: T4, Adenosine receptor A2b (Homo sapiens) (UniProt P29275); experiment: Inhibition of NECA-stimulated cAMP accumulation in CHO cells expressing human adenosine A2B receptor at 1 uM; format: functional, cell-based
# T4 sequence (whole entry): T3 sequence (P29275 whole entry)
# [8] = biological target: T5, Adenosine receptor A1 (Homo sapiens) (UniProt P30542); experiment: Inhibition of [3H]DPCPX binding to human adenosine A1 receptor expressed in CHO cells at 1 uM; format: cell-based; procedure, shortened: as §1
# T5 sequence (whole entry): T2 sequence (P30542 whole entry)
# Sequence of Adenosine receptors; A2a & A3 (Homo sapiens) (P29274 whole entry, looked up, one chain of several): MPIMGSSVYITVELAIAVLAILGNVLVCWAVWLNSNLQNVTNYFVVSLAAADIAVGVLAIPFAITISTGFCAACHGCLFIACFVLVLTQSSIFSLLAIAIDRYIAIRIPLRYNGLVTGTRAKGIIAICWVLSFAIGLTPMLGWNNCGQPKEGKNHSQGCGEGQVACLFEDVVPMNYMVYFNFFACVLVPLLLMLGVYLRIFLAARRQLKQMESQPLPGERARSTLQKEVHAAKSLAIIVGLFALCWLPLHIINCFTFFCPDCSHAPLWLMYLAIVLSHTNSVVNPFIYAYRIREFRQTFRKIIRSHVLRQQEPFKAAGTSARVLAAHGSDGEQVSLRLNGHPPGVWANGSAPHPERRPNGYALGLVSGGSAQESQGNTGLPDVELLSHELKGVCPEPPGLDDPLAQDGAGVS
# Sequence of Adenosine receptor A2a (P29274 whole entry): as the sequence (P29274 whole entry, looked up, one chain of several) above
Ki [1] [nM],Ratio Ki [2],Ratio Ki [3],Ki [4] [nM],Ki [5] [nM],IC50 [6] [nM],inhibition [7],inhibition [8] [%],IC50 ([6]; cho) [nM],Structure (SMILES)
920,92,> 100,10,> 1000,> 1000,20%,10,,Cc1ccc(NC(=O)Nc2nc3nn(C)cc3c3nc(-c4ccco4)nn23)s1
,,,,,,12% and 20%,,,Cn1cc2c(nc(NC(=O)Nc3ccncc3)n3nc(-c4ccco4)nc23)n1 [listing 1 of 3 here]
65,,,,260,,,,> 1000,Cn1cc2c(nc(NC(=O)Nc3ccncc3)n3nc(-c4ccco4)nc23)n1 [listing 2 of 3 here]
60,5,> 83,12,> 1000,250,,22,,Cn1cc2c(nc(NC(=O)Nc3cc4ccccc4o3)n3nc(-c4ccco4)nc23)n1
810,7.3,> 9,110,> 1000,> 1000,17%,12,,Cn1cc2c(nc(NC(=O)Nc3ccc4ccccc4n3)n3nc(-c4ccco4)nc23)n1
180,,,0.5,265,> 1000,,,,Cn1cc2c(nc(NC(=O)Nc3ccccn3)n3nc(-c4ccco4)nc23)n1 [listing 1 of 3 here]
110,,,,355,> 1000,,,,Cn1cc2c(nc(NC(=O)Nc3ccncc3)n3nc(-c4ccco4)nc23)n1 [listing 3 of 3 here]
42,8,62,5.3,330,244,,,,Cn1cc2c(nc(NC(=O)Nc3ccc[n+](C)c3)n3nc(-c4ccco4)nc23)n1
75,7.5,55,10,550,260,,,,Cn1cc2c(nc(NC(=O)Nc3ccc[n+]([O-])c3)n3nc(-c4ccco4)nc23)n1
,360 and 400,530 and 600,,,,20% and 16%,,,Cn1cc2c(nc(NC(=O)Nc3ccccn3)n3nc(-c4ccco4)nc23)n1 [listing 2 of 3 here]
155,,,0.55,245,> 1000,,,,Cn1cc2c(nc(NC(=O)Nc3cccnc3)n3nc(-c4ccco4)nc23)n1 [listing 1 of 3 here]
64,49,307,1.3,400,280,,,,Cn1cc2c(nc(NC(=O)Nc3cccc[n+]3C)n3nc(-c4ccco4)nc23)n1
140,,,0.35,210,,,,> 1000,Cn1cc2c(nc(NC(=O)Nc3ccccn3)n3nc(-c4ccco4)nc23)n1 [listing 3 of 3 here]
350,22,> 62.5,16,> 1000,> 1000,8%,25,,Cn1cc2c(nc(NC(=O)Nc3ccco3)n3nc(-c4ccco4)nc23)n1
410,117,> 286,3.5,> 1000,> 1000,31%,24,,Cc1sccc1NC(=O)Nc1nc2nn(C)cc2c2nc(-c3ccco3)nn12
,281 and 284,445 and 522,,,,18% and 24%,,,Cn1cc2c(nc(NC(=O)Nc3cccnc3)n3nc(-c4ccco4)nc23)n1 [listing 2 of 3 here]
400,36,> 90,11,> 1000,> 1000,4%,20,,Cn1cc2c(nc(NC(=O)Nc3ccoc3)n3nc(-c4ccco4)nc23)n1
110,31,228,3.5,800,320,,,,Cn1cc2c(nc(NC(=O)Nc3cccc[n+]3[O-])n3nc(-c4ccco4)nc23)n1
125,,,0.44,230,,,,> 1000,Cn1cc2c(nc(NC(=O)Nc3cccnc3)n3nc(-c4ccco4)nc23)n1 [listing 3 of 3 here]
153,7.3,> 47,21,> 1000,> 1000,12%,35,,Cn1cc2c(nc(NC(=O)Nc3cc[n+]([O-])cc3)n3nc(-c4ccco4)nc23)n1
282,10,> 36,28,> 1000,> 1000,6%,20,,Cn1cc2c(nc(NC(=O)Nc3cc[n+](C)cc3)n3nc(-c4ccco4)nc23)n1
